The record followed here is ChEMBL document CHEMBL1141408, “Synthesis and antimalarial activity of new isotebuquine analogues” (J Med Chem, 2007).

Converted amounts (≈) assume the structure as drawn. The source made the active and inactive calls. The calls are words filed in the database; no cut-off is given here.

One may read the IC50 as the concentration that inhibits the measured activity by half.

Series [1] has as its system Plasmodium falciparum. Briefly: Antimalarial activity against chloroquine-resistant Plasmodium falciparum W2. It counts as functional, organism-based. Summed up:
(§1)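 Compound DMSO stocks were diluted 400-fold in RPMI 1640 with 25 mM Hepes, 32 mM NaHCO₃ and 10% Albumax I, then 2-fold serially over 11 concentrations. Parasites were exposed for 48 h at 37 °C under 5% O₂/5% CO₂/90% N₂, pulsed with [³H]-hypoxanthine for 18 h, and DNA was harvested onto glass filters for scintillation counting. IC50 was derived by nonlinear-regression logistic dose-response fitting.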

Series [2] relates to Plasmodium falciparum. Briefly: Antimalarial activity against chloroquine-sensitive Plasmodium falciparum D6. Format: functional, organism-based. Summed up: as §1
For series [3], the system named is Plasmodium falciparum. Briefly: Antimalarial activity against chloroquine-resistant Plasmodium falciparum TM91C235. It counts as functional, organism-based. Summed up: as §1
The nature of series [4]: Toxicity against murine J774 macrophage cells. The note with it: mouse. It counts as cell-based. Summed up:
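Murine J774 monocyte-like macrophage subclone G8, maintained in DMEM with 10% fetal calf serum, 2 mM L-glutamine and 50 µg/mL gentamicin at 37 °C in 5% CO2/95% air. Cells seeded at 1 × 10⁴/well and left 24 h. Drug or solvent control, diluted in medium, then added for 72 h. Viability read by MTS tetrazolium/formazan conversion after 1–2 h at 37 °C.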

Take `CC(C)(C)NCc1c(O)cc(Nc2ccnc3cc(Cl)ccc23)cc1-c1ccc(C(F)(F)F)cc1`: the IC50 in the series on Plasmodium falciparum [1] was determined as 14 ng/mL (≈ 28 nM); in the series with Plasmodium falciparum [2] it was 1.2 ng/mL (≈ 2.4 nM); with Plasmodium falciparum [3], 73 ng/mL (≈ 146 nM).
The like results for `[O-][n+]1ccc(Nc2cc(O)cc(-c3ccc(Cl)cc3)c2)c2ccc(Cl)cc21` were, in that order, above 1000 ng/mL, 397 ng/mL (≈ 999 nM) and 580 ng/mL (≈ 1460 nM).
On to `CC(C)(C)NCc1c(O)cc(-c2ccc(Cl)cc2)cc1Nc1ccnc2cc(Cl)ccc12`, for which the IC50 is 1.6 ng/mL (≈ 3.43 nM) in the series on Plasmodium falciparum [1], 1600 ng/mL (≈ 3430 nM) in series [4], 1.4 ng/mL (≈ 3 nM) in the series with Plasmodium falciparum [2] and 1.7 ng/mL (≈ 3.64 nM) in the series with Plasmodium falciparum [3].
With `CC(C)(C)NCc1c(Nc2cc[n+]([O-])c3cc(Cl)ccc23)cc(O)cc1-c1ccc(Cl)cc1`, the IC50 was 9.2 ng/mL (≈ 19.1 nM) in the series on Plasmodium falciparum [1], 4.3 ng/mL (≈ 8.91 nM) in the series on Plasmodium falciparum [2] and 8.8 ng/mL (≈ 18.2 nM) in the series with Plasmodium falciparum [3].
Take `CC(C)(C)NCc1c(O)cc(Nc2ccnc3cc(Cl)ccc23)c(CNC(C)(C)C)c1-c1ccc(C(F)(F)F)cc1`: the IC50 with Plasmodium falciparum [1] came to 3.6 ng/mL (≈ 6.15 nM); with Plasmodium falciparum [2], 1.8 ng/mL (≈ 3.08 nM); in the series on Plasmodium falciparum [3], 3 ng/mL (≈ 5.13 nM).
For the molecule `CC(C)(C)NCc1c(O)cc(-c2ccc(C(F)(F)F)cc2)c(CNC(C)(C)C)c1Nc1ccnc2cc(Cl)ccc12`, the IC50 was found to be 2.8 ng/mL (≈ 4.79 nM) in the series with Plasmodium falciparum [1], 750 ng/mL (≈ 1280 nM) in series [4], 1.9 ng/mL (≈ 3.25 nM) in the series on Plasmodium falciparum [2] and 2 ng/mL (≈ 3.42 nM) with Plasmodium falciparum [3].
Consider `CC(C)(C)NCc1cc(Nc2cc[n+]([O-])c3cc(Cl)ccc23)cc(-c2ccc(Cl)cc2)c1O`, for which the IC50 in the series with Plasmodium falciparum [1] was 0.9 ng/mL (≈ 1.87 nM); in series [4], 7200 ng/mL (≈ 14900 nM); with Plasmodium falciparum [2] it was 1.5 ng/mL (≈ 3.11 nM); in the series with Plasmodium falciparum [3] it was 2.3 ng/mL (≈ 4.77 nM).
With `Oc1cc(Nc2ccnc3cc(Cl)ccc23)cc(-c2ccc(Cl)cc2)c1`, the IC50 was found to be 22.4 ng/mL (≈ 58.8 nM) with Plasmodium falciparum [1] and 8.8 ng/mL (≈ 23.1 nM) in the series with Plasmodium falciparum [2]. Also, the result in the series with Plasmodium falciparum [3] was inactive.
As for `Oc1cc(Nc2ccnc3cc(Cl)ccc23)cc(-c2ccc(C(F)(F)F)cc2)c1`, the IC50 with Plasmodium falciparum [1] came to 300 ng/mL (≈ 723 nM); in the series with Plasmodium falciparum [2], 15 ng/mL (≈ 36.2 nM); in the series with Plasmodium falciparum [3] it was 140 ng/mL (≈ 338 nM).
As to `CC(C)(C)NCc1c(Nc2ccnc3cc(Cl)ccc23)cc(O)cc1-c1ccc(C(F)(F)F)cc1`, the 50% inhibitory concentration (IC50) with Plasmodium falciparum [1] was 130 ng/mL (≈ 260 nM); in series [4], 11600 ng/mL (≈ 23200 nM); in the series with Plasmodium falciparum [2] it was 7.1 ng/mL (≈ 14.2 nM); in the series with Plasmodium falciparum [3], 63 ng/mL (≈ 126 nM).
Take `CC(C)(C)NCc1c(O)cc(Nc2ccnc3cc(Cl)ccc23)c(CNC(C)(C)C)c1-c1ccc(Cl)cc1`: the 50% inhibitory concentration (IC50) stood at 5.3 ng/mL (≈ 9.61 nM) in the series on Plasmodium falciparum [1], 2800 ng/mL (≈ 5080 nM) in series [4], 2.8 ng/mL (≈ 5.08 nM) in the series on Plasmodium falciparum [2] and 2.5 ng/mL (≈ 4.53 nM) with Plasmodium falciparum [3].
As to `CC(C)(C)NCc1c(O)cc(-c2ccc(Cl)cc2)c(CNC(C)(C)C)c1Nc1cc[n+]([O-])c2cc(Cl)ccc12`, the values for the IC50 in the series on Plasmodium falciparum [1], with Plasmodium falciparum [2] and with Plasmodium falciparum [3] were 9.1 ng/mL (≈ 16 nM), 4.1 ng/mL (≈ 7.22 nM) and 8.5 ng/mL (≈ 15 nM), respectively.
Take `CC(C)(C)NCc1c(Nc2ccnc3cc(Cl)ccc23)cc(O)cc1-c1ccc(Cl)cc1`: the IC50 in the series on Plasmodium falciparum [1] was found to be 0.4 ng/mL (≈ 0.858 nM); in series [4], 6100 ng/mL (≈ 13100 nM); with Plasmodium falciparum [2] it was 0.3 ng/mL (≈ 0.643 nM); with Plasmodium falciparum [3], 1.78 ng/mL (≈ 3.82 nM).
As for `CC(C)(C)NCc1c(O)cc(-c2ccc(C(F)(F)F)cc2)cc1Nc1ccnc2cc(Cl)ccc12`, the IC50 came to 2.1 ng/mL (≈ 4.2 nM) in the series on Plasmodium falciparum [1], 1700 ng/mL (≈ 3400 nM) in series [4], 1.8 ng/mL (≈ 3.6 nM) in the series with Plasmodium falciparum [2] and 1.8 ng/mL (≈ 3.6 nM) in the series on Plasmodium falciparum [3].
As for `CC(C)(C)NCc1cc(Nc2ccnc3cc(Cl)ccc23)cc(-c2ccc(Cl)cc2)c1O` [TEBUQUINE], the IC50 with Plasmodium falciparum [1] is 0.04 ng/mL (≈ 0.0858 nM); in series [4], 1800 ng/mL (≈ 3860 nM); in the series on Plasmodium falciparum [2], 0.1 ng/mL (≈ 0.214 nM). Besides, in the series with Plasmodium falciparum [3], the outcome was inactive.
Take `CC(C)(C)NCc1c(O)cc(-c2ccc(Cl)cc2)c(CNC(C)(C)C)c1Nc1ccnc2cc(Cl)ccc12`: the IC50 in the series with Plasmodium falciparum [1] was 2.6 ng/mL (≈ 4.71 nM); in series [4], 3600 ng/mL (≈ 6530 nM); with Plasmodium falciparum [2], 2.2 ng/mL (≈ 3.99 nM); with Plasmodium falciparum [3], 2.3 ng/mL (≈ 4.17 nM).
